Measurements: ChEMBL document CHEMBL3407339, “A novel series of thiazolyl-pyrazoline derivatives: synthesis and evaluation of antifungal activity, cytotoxicity and genotoxicity” (Eur J Med Chem, 2015)
≈ marks a conversion by molar mass, not a printed value.

Assays:
Aspergillus niger = assay: Antifungal activity against Aspergillus niger ATCC 1094 after 72 hrs by broth microdilution assay; format: functional; conditions: ATCC 1094, 72 h
Summary of the method: (§1)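 Compounds dissolved in DMSO, diluted in sterile distilled water from 4 to 0.0039 mg/mL. Molds grown on PDA at 25 °C for 5 days, suspended in double-strength PDB at 10⁵ spores/mL. Incubated at 25 °C for 72 h; mycelial growth read under stereo microscope. MIC = lowest concentration inhibiting visible growth. Ketoconazole reference.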

Salmonella typhimurium [1] = assay: Mutagenicity in Salmonella typhimurium TA98 at 5 mg/ml after 48 hrs by AMES MPF assay in presence of Sprague-Dawley rat liver microsomal S9 fraction relative to baseline; format: toxicity, organism-based; conditions: salmonella enterica subsp. enterica serovar typhimurium
Summary of the method: (§2)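 Ames MPF fluctuation test with TA98/TA100. Overnight cultures (37 °C, 14–16 h) mixed with exposure medium; ±Aroclor-1254-induced rat liver S9 (final 4.5% v/v). Compounds in DMSO, 0.156–5 mg/mL. 90 min exposure at 37 °C, then indicator medium; 48 wells per concentration, 48 h at 37 °C, in triplicate. Yellow wells counted; fold induction over baseline (mean + 1 SD of zero-dose control).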

Candida parapsilosis = assay: Antifungal activity against Candida parapsilosis NRLL Y 12696 after 48 hrs by broth microdilution assay; format: functional; conditions: Lodderomyces parapsilosis, NRLL Y 12696, 48 h
Summary of the method: (§3)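 Broth microdilution of DMSO stocks serially diluted in sterile water (4 to 0.0039 mg/mL). Yeasts grown on SDA at 37 °C for 24 h, suspended in double-strength PDB at 10⁵ spores/mL. Incubated at 37 °C for 48 h, then sprayed with 0.5% aqueous TTC. MIC = lowest concentration inhibiting visible growth. Ketoconazole reference.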

Salmonella typhimurium [2] = assay: Mutagenicity in Salmonella typhimurium TA100 at 0.3125 mg/ml after 48 hrs by AMES MPF assay in presence of Sprague-Dawley rat liver microsomal S9 fraction relative to baseline; format: toxicity, organism-based; conditions: salmonella enterica subsp. enterica serovar typhimurium; summary of the method: as §2
Salmonella typhimurium [3] = assay: Mutagenicity in Salmonella typhimurium TA100 at 0.625 mg/ml after 48 hrs by AMES MPF assay in presence of Sprague-Dawley rat liver microsomal S9 fraction relative to baseline; format: toxicity, organism-based; conditions: salmonella enterica subsp. enterica serovar typhimurium; summary of the method: as §2
Salmonella typhimurium [4] = assay: Mutagenicity in Salmonella typhimurium TA100 at 0.625 mg/ml after 48 hrs by AMES MPF assay in absence of Sprague-Dawley rat liver microsomal S9 fraction relative to baseline; format: toxicity, organism-based; conditions: salmonella enterica subsp. enterica serovar typhimurium; summary of the method: as §2
Salmonella typhimurium [5] = assay: Mutagenicity in Salmonella typhimurium TA98 at 0.625 mg/ml after 48 hrs by AMES MPF assay in absence of Sprague-Dawley rat liver microsomal S9 fraction relative to baseline; format: toxicity, organism-based; conditions: salmonella enterica subsp. enterica serovar typhimurium; summary of the method: as §2
Salmonella typhimurium [6] = assay: Mutagenicity in Salmonella typhimurium TA100 at 0.3125 mg/ml after 48 hrs by AMES MPF assay in absence of Sprague-Dawley rat liver microsomal S9 fraction relative to baseline; format: toxicity, organism-based; conditions: salmonella enterica subsp. enterica serovar typhimurium; summary of the method: as §2
Salmonella typhimurium [7] = assay: Mutagenicity in Salmonella typhimurium TA98 at 1.25 mg/ml after 48 hrs by AMES MPF assay in absence of Sprague-Dawley rat liver microsomal S9 fraction relative to baseline; format: toxicity, organism-based; conditions: salmonella enterica subsp. enterica serovar typhimurium; summary of the method: as §2
Salmonella typhimurium [8] = assay: Mutagenicity in Salmonella typhimurium TA98 at 2.5 mg/ml after 48 hrs by AMES MPF assay in presence of Sprague-Dawley rat liver microsomal S9 fraction relative to baseline; format: toxicity, organism-based; conditions: salmonella enterica subsp. enterica serovar typhimurium; summary of the method: as §2
Salmonella typhimurium [9] = assay: Mutagenicity in Salmonella typhimurium TA98 at 1.25 mg/ml after 48 hrs by AMES MPF assay in presence of Sprague-Dawley rat liver microsomal S9 fraction relative to baseline; format: toxicity, organism-based; conditions: salmonella enterica subsp. enterica serovar typhimurium; summary of the method: as §2
Fusarium solani = assay: Antifungal activity against Fusarium solani NRRL 13414 after 72 hrs by broth microdilution assay; format: functional; conditions: NRRL 13414, 72 h; summary of the method: as §1
Salmonella typhimurium [10] = assay: Mutagenicity in Salmonella typhimurium TA100 at 2.5 mg/ml after 48 hrs by AMES MPF assay in absence of Sprague-Dawley rat liver microsomal S9 fraction relative to baseline; format: toxicity, organism-based; conditions: salmonella enterica subsp. enterica serovar typhimurium; summary of the method: as §2
Salmonella typhimurium [11] = assay: Mutagenicity in Salmonella typhimurium TA100 at 2.5 mg/ml after 48 hrs by AMES MPF assay in presence of Sprague-Dawley rat liver microsomal S9 fraction relative to baseline; format: toxicity, organism-based; conditions: salmonella enterica subsp. enterica serovar typhimurium; summary of the method: as §2
Salmonella typhimurium [12] = assay: Mutagenicity in Salmonella typhimurium TA98 at 0.156 mg/ml after 48 hrs by AMES MPF assay in absence of Sprague-Dawley rat liver microsomal S9 fraction relative to baseline; format: toxicity, organism-based; conditions: salmonella enterica subsp. enterica serovar typhimurium; summary of the method: as §2
A549 = assay: Antiproliferative activity against human A549 cells after 24 hrs by XTT assay; format: functional, cell-based; conditions: A549, 24 h
Summary of the method: (§4)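 A549 cells in RPMI and NIH/3T3 cells in DMEM, each with fetal calf serum, antibiotics and 7.5% NaHCO₃, at 37 °C, 5% CO₂. Seeded at 20,000 cells/well, 24 h, then compounds added in medium at 500–3.9 doses (final DMSO <0.1%) for 24 h. XTT read after 3 h at 480 nm (ref 680 nm). IC₅₀ by non-linear regression; triplicates; cisplatin control.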

Pichia kudriavzevii = assay: Antifungal activity against Candida krusei NRLL Y 7179 after 48 hrs by broth microdilution assay; format: functional; conditions: NRLL Y 7179, 48 h; summary of the method: as §3
Nakaseomyces glabratus = assay: Antifungal activity against Candida glabrata clinical isolate after 48 hrs by broth microdilution assay; format: functional; summary of the method: as §3
Aspergillus flavus = assay: Antifungal activity against Aspergillus flavus NRRL 980 after 72 hrs by broth microdilution assay; format: functional; conditions: NRRL 980, 72 h; summary of the method: as §1
Salmonella typhimurium [13] = assay: Mutagenicity in Salmonella typhimurium TA98 at 2.5 mg/ml after 48 hrs by AMES MPF assay in absence of Sprague-Dawley rat liver microsomal S9 fraction relative to baseline; format: toxicity, organism-based; conditions: salmonella enterica subsp. enterica serovar typhimurium; summary of the method: as §2
Candida tropicalis = assay: Antifungal activity against Candida tropicalis NRLL Y 12968 after 48 hrs by broth microdilution assay; format: functional; conditions: NRLL Y 12968, 48 h; summary of the method: as §3
Aspergillus parasiticus = assay: Antifungal activity against Aspergillus parasiticus NRRL 465 after 72 hrs by broth microdilution assay; format: functional; conditions: NRRL 465, 72 h; summary of the method: as §1
Salmonella typhimurium [14] = assay: Mutagenicity in Salmonella typhimurium TA100 at 5 mg/ml after 48 hrs by AMES MPF assay in presence of Sprague-Dawley rat liver microsomal S9 fraction relative to baseline; format: toxicity, organism-based; conditions: salmonella enterica subsp. enterica serovar typhimurium; summary of the method: as §2
Salmonella typhimurium [15] = assay: Mutagenicity in Salmonella typhimurium TA98 at 0.3125 mg/ml after 48 hrs by AMES MPF assay in absence of Sprague-Dawley rat liver microsomal S9 fraction relative to baseline; format: toxicity, organism-based; conditions: salmonella enterica subsp. enterica serovar typhimurium; summary of the method: as §2
Salmonella typhimurium [16] = assay: Mutagenicity in Salmonella typhimurium TA98 at 0.3125 mg/ml after 48 hrs by AMES MPF assay in presence of Sprague-Dawley rat liver microsomal S9 fraction relative to baseline; format: toxicity, organism-based; conditions: salmonella enterica subsp. enterica serovar typhimurium; summary of the method: as §2
Salmonella typhimurium [17] = assay: Mutagenicity in Salmonella typhimurium TA100 at 0.156 mg/ml after 48 hrs by AMES MPF assay in absence of Sprague-Dawley rat liver microsomal S9 fraction relative to baseline; format: toxicity, organism-based; conditions: salmonella enterica subsp. enterica serovar typhimurium; summary of the method: as §2
Salmonella typhimurium [18] = assay: Mutagenicity in Salmonella typhimurium TA100 at 0.156 mg/ml after 48 hrs by AMES MPF assay in presence of Sprague-Dawley rat liver microsomal S9 fraction relative to baseline; format: toxicity, organism-based; conditions: salmonella enterica subsp. enterica serovar typhimurium; summary of the method: as §2
Salmonella typhimurium [19] = assay: Mutagenicity in Salmonella typhimurium TA100 at 1.25 mg/ml after 48 hrs by AMES MPF assay in absence of Sprague-Dawley rat liver microsomal S9 fraction relative to baseline; format: toxicity, organism-based; conditions: salmonella enterica subsp. enterica serovar typhimurium; summary of the method: as §2
Candida albicans = assay: Antifungal activity against Candida albicans ATCC 90028 after 48 hrs by broth microdilution assay; format: functional; conditions: ATCC 90028, 48 h; summary of the method: as §3
Salmonella typhimurium [20] = assay: Mutagenicity in Salmonella typhimurium TA98 at 0.156 mg/ml after 48 hrs by AMES MPF assay in presence of Sprague-Dawley rat liver microsomal S9 fraction relative to baseline; format: toxicity, organism-based; conditions: salmonella enterica subsp. enterica serovar typhimurium; summary of the method: as §2
[Candida] zeylanoides = Antifungal activity against Candida zeylanoides NRLL Y 1774 after 48 hrs by broth microdilution assay; format: functional; conditions: Dujonia zeylanoides, NRLL Y 1774, 48 h; summary of the method: as §3
[21] = Cytotoxicity against mouse NIH/3T3 cells after 24 hrs by XTT assay; format: cell-based; conditions: NIH3T3, 24 h; summary of the method: as §4
Salmonella typhimurium [22] = assay: Mutagenicity in Salmonella typhimurium TA100 at 5 mg/ml after 48 hrs by AMES MPF assay in absence of Sprague-Dawley rat liver microsomal S9 fraction relative to baseline; format: toxicity, organism-based; conditions: salmonella enterica subsp. enterica serovar typhimurium; summary of the method: as §2
Salmonella typhimurium [23] = assay: Mutagenicity in Salmonella typhimurium TA98 at 0.625 mg/ml after 48 hrs by AMES MPF assay in presence of Sprague-Dawley rat liver microsomal S9 fraction relative to baseline; format: toxicity, organism-based; conditions: salmonella enterica subsp. enterica serovar typhimurium; summary of the method: as §2
Salmonella typhimurium [24] = assay: Mutagenicity in Salmonella typhimurium TA98 at 5 mg/ml after 48 hrs by AMES MPF assay in absence of Sprague-Dawley rat liver microsomal S9 fraction relative to baseline; format: toxicity, organism-based; conditions: salmonella enterica subsp. enterica serovar typhimurium; summary of the method: as §2
Salmonella typhimurium [25] = assay: Mutagenicity in Salmonella typhimurium TA100 at 1.25 mg/ml after 48 hrs by AMES MPF assay in presence of Sprague-Dawley rat liver microsomal S9 fraction relative to baseline; format: toxicity, organism-based; conditions: salmonella enterica subsp. enterica serovar typhimurium; summary of the method: as §2

## Fc1ccc(C2CC(c3ccc(Cl)s3)=NN2c2nc(-c3ccc(C(F)(F)F)cc3)cs2)cc1 (stereo unspecified)
Aspergillus niger
  MIC: 250 µg/mL (≈ 492 µM)
Salmonella typhimurium [1]
  fold change (FC): 0.98
Candida parapsilosis
  MIC: 500 µg/mL (≈ 984 µM)
Salmonella typhimurium [2]
  fold change (FC): 2.31
Salmonella typhimurium [3]
  fold change (FC): 2.54
Salmonella typhimurium [4]
  fold change (FC): 1.33
Salmonella typhimurium [5]
  fold change (FC): 0.67
Salmonella typhimurium [6]
  fold change (FC): 1
Salmonella typhimurium [7]
  fold change (FC): 0.67
Salmonella typhimurium [8]
  fold change (FC): 0.33
Salmonella typhimurium [9]
  fold change (FC): 0.22
Fusarium solani
  MIC: 250 µg/mL (≈ 492 µM)
Salmonella typhimurium [10]
  fold change (FC): 1.33
Salmonella typhimurium [11]
  fold change (FC): 2.31
Salmonella typhimurium [12]
  fold change (FC): 0
A549
  IC50: > 500 µg/mL
Pichia kudriavzevii
  MIC: 1000 µg/mL (≈ 1970 µM)
Nakaseomyces glabratus
  MIC: 125 µg/mL (≈ 246 µM)
Aspergillus flavus
  MIC: 125 µg/mL (≈ 246 µM)
Salmonella typhimurium [13]
  fold change (FC): 0
Candida tropicalis
  MIC: 500 µg/mL (≈ 984 µM)
Aspergillus parasiticus
  MIC: 250 µg/mL (≈ 492 µM)
Salmonella typhimurium [14]
  fold change (FC): 2.31
Salmonella typhimurium [15]
  fold change (FC): 0.33
Salmonella typhimurium [16]
  fold change (FC): 0.55
Salmonella typhimurium [17]
  fold change (FC): 0.67
Salmonella typhimurium [18]
  fold change (FC): 2.08
Salmonella typhimurium [19]
  fold change (FC): 3
Candida albicans
  MIC: 500 µg/mL (≈ 984 µM)
Salmonella typhimurium [20]
  fold change (FC): 0.87
[Candida] zeylanoides
  MIC: 500 µg/mL (≈ 984 µM)
[21]
  IC50: > 500 µg/mL
Salmonella typhimurium [22]
  fold change (FC): 2.67
Salmonella typhimurium [23]
  fold change (FC): 1.09
Salmonella typhimurium [24]
  fold change (FC): 0.67
Salmonella typhimurium [25]
  fold change (FC): 2.77
